Reference: ChEMBL document CHEMBL5678806, “NMS-P937, an orally available, specific small-molecule polo-like kinase 1 inhibitor with antitumor activity in solid and hematologic malignancies” (Mol Cancer Ther, 2012)
Calls of active or inactive are those of the source. The rule behind the calls is not given here.

Legend:
[1] = target: Tyrosine-protein kinase SYK (Homo sapiens, UniProt P43405); test: Inhibition of SYK (unknown origin) in presence of [gamma-33P]ATP
[2] = target: CDK9/cyclin T1 (Homo sapiens) (UniProt O60563+P50750); test: Inhibition of C-terminal 6His-tagged full-length recombinant human CDK9/ full-length human cyclin T1 expressed in baculovirus infected Sf21 cells assessed as residual activity at 0.1 uM relative to control
[3] = target: Fibroblast growth factor receptor 4 (Homo sapiens) (UniProt P22455); test: Inhibition of N-terminal His6-tagged recombinant human FGFR4 (442 to 755 residues) expressed in baculovirus infected Sf21 cells assessed as residual activity at 0.1 uM relative to control
[4] = target: Dual specificity mitogen-activated protein kinase kinase 6 (Homo sapiens) (UniProt P52564); test: Inhibition of N-terminal maltose binding protein-tagged human MKK6 (4 to end residues) expressed in E. coli assessed as residual activity at 0.1 uM relative to control
[5] = test system: Platelet-derived growth factor receptor alpha (Homo sapiens), P16234 [D842V]; test: Inhibition of N-terminal His6-tagged recombinant human PDGFRalpha (550 to end residues) D842V mutant expressed in baculovirus infected Sf21 cells assessed as residual activity at 0.1 uM relative to control
[6] = target: Tyrosine-protein kinase ABL2 (Mus musculus) (UniProt Q4JIM5); test: Inhibition of N-terminal His6-tagged recombinant mouse Arg (27 to end residues) expressed in Sf21 cells assessed as residual activity at 1 uM relative to control
[7] = target: Casein kinase I isoform gamma-2 (Homo sapiens) (UniProt P78368); test: Inhibition of N-terminal 6His-tagged recombinant human CK1gamma2 ( 18 to end residues) expressed in baculovirus infected Sf21 cells assessed as residual activity at 1 uM relative to control
[8] = target: Ribosomal protein S6 kinase alpha-2 (Homo sapiens) (UniProt Q15349); test: Inhibition of N-terminal His6-tagged recombinant full-length human Rsk3 expressed in Sf21 cells assessed as residual activity at 1 uM relative to control
MFM-223 = test: Antiproliferative activity against human MFM-223 cells assessed as inhibition of cell growth incubated for 72 hrs by cell-titer glo assay; type: functional, cell-based; details: MFM-223, 72 h
Outline: (§1)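 Cells from ATCC or ECACC, kept in supplier-recommended medium with 1% penicillin-streptomycin at 37°C, 5% CO₂. Seeded at 10,000–30,000/cm² (adherent) or 100,000/mL (nonadherent) in medium with 10% fetal calf serum. Dosed after 24 h in duplicate with serial dilutions. Viable cells read by CellTiter-Glo 72 h later. IC50 from sigmoidal fit. At least two independent experiments.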

HCC1954 = test: Antiproliferative activity against human HCC1954 cells assessed as inhibition of cell growth incubated for 72 hrs by cell-titer glo assay; type: functional, cell-based; details: HCC1954, 72 h
Outline: (§2)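 Cells seeded at 10,000–30,000/cm² (adherent) or 100,000/mL (nonadherent) in medium with 10% fetal calf serum; after 24 h, treated in duplicate with serial dilutions for 72 h. Viable cell number read by CellTiter-Glo luminescence; IC50 from sigmoidal fit; at least two independent experiments.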

HCC1395 = test: Antiproliferative activity against human HCC1395 cells assessed as inhibition of cell growth incubated for 72 hrs by cell-titer glo assay; type: functional, cell-based; details: HCC1395, 72 h; outline: as §2
COLO 320 = test: Antiproliferative activity against human COLO 320 cells assessed as inhibition of cell growth incubated for 72 hrs by cell-titer glo assay; type: functional, cell-based; details: COLO 320, 72 h
Outline: (§3)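 Cells seeded 10,000–30,000/cm² (adherent) or 100,000/mL (suspension) in medium with 10% fetal calf serum; after 24 h treated in duplicate with serial dilutions for 72 h. Viable cells read by CellTiter-Glo luminescence; IC50 from sigmoidal fit; at least two independent experiments.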

SW1417 = test: Antiproliferative activity against human SW1417 cells assessed as inhibition of cell growth incubated for 72 hrs by cell-titer glo assay; type: functional, cell-based; details: SW1417, 72 h
NCI-H460 = test: Antiproliferative activity against human NCI-H460 cells assessed as inhibition of cell growth incubated for 72 hrs by cell-titer glo assay; type: functional, cell-based; details: NCI-H460, 72 h; outline: as §1
NCI-H520 = test: Antiproliferative activity against human NCI-H520 cells assessed as inhibition of cell growth incubated for 72 hrs by cell-titer glo assay; type: functional, cell-based; details: NCI-H520, 72 h; outline: as §1
NCI-H889 = test: Antiproliferative activity against human NCI-H889 cells assessed as inhibition of cell growth incubated for 72 hrs by cell-titer glo assay; type: functional, cell-based; details: NCI-H889, 72 h; outline: as §1
NCI-H146 = test: Antiproliferative activity against human NCI-H146 cells assessed as inhibition of cell growth incubated for 72 hrs by cell-titer glo assay; type: functional, cell-based; details: NCI-H146, 72 h; outline: as §1
LNCaP = test: Antiproliferative activity against human LNCaP cells assessed as inhibition of cell growth incubated for 72 hrs by cell-titer glo assay; type: functional, cell-based; outline: as §2
A-431 = test: Antiproliferative activity against human A-431 cells assessed as inhibition of cell growth incubated for 72 hrs by cell-titer glo assay; type: functional, cell-based; details: A-431, 72 h; outline: as §3
KU812 cell line = test: Antiproliferative activity against human KU812 cell line assessed as inhibition of cell growth incubated for 72 hrs by cell-titer glo assay; type: functional, cell-based; details: KU812, 72 h; outline: as §2
[9] = Half-life in Sprague-Dawley rat at 10 mg/kg, po by LC-MS analysis; type: ADME, organism-based; details: in vivo
[10] = Cmax in Sprague-Dawley rat at 10 mg/kg, po by LC-MS analysis; type: ADME, organism-based; details: in vivo
[11] = Oral bioavailability in Sprague-Dawley rat at 10 mg/kg by LC-MS analysis; type: ADME, organism-based; details: in vivo
A2780 [12] = test: Induction of cell cycle arrest in human A2780 cells assessed as accumulation of cells in G2/M phase by measuring upregulated PLK1 expression incubated for 24 hrs by Western blotting analysis; type: functional, cell-based; details: dose 0.02-0.2 µmol/L
Outline: (§4)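 A2780 ovarian carcinoma cells treated 24 h with a range of concentrations, with DMSO and nocodazole controls. 20 µg protein extract separated by SDS-PAGE and immunoblotted with chemiluminescent detection. Probed for total and phospho-Thr210 PLK1, phospho-Ser10 histone H3, phospho-Thr199 NPM and phospho-Tyr15 CDK1. Total NPM, tubulin and total CDK1 served as loading controls.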

A2780 [13] = test: Induction of cell cycle arrest in human A2780 cells assessed as accumulation of cells in G2/M phase by measuring PLK1 phosphorylation on Thr210 incubated for 24 hrs by Western blotting analysis; type: functional, cell-based; details: dose 0.02-0.2 µmol/L; outline: as §4
A2780 [14] = test: Induction of cell cycle arrest in human A2780 cells assessed as accumulation of cells in G2/M phase by measuring CDK1 phosphorylation on Tyr15 incubated for 24 hrs by Western blotting analysis; type: functional, cell-based; details: dose 0.02-0.2 µmol/L; outline: as §4
HT-29 = test: Antitumor activity against human HT-29 cells xenografted in nu/nu mouse assessed as tumor growth inhibition at 60 mg/kg, po administered for 10 days; type: functional, organism-based; details: time 10.0 day
COLO 205 = test: Antitumor activity against human COLO 205 cells xenografted in nu/nu mouse assessed as tumor growth inhibition at 60 mg/kg, po administered for 10 days; type: functional, organism-based; details: time 10.0 day

Casein kinase I isoform gamma-2 (Homo sapiens), sequence (P78368 whole entry, looked up, canonical isoform): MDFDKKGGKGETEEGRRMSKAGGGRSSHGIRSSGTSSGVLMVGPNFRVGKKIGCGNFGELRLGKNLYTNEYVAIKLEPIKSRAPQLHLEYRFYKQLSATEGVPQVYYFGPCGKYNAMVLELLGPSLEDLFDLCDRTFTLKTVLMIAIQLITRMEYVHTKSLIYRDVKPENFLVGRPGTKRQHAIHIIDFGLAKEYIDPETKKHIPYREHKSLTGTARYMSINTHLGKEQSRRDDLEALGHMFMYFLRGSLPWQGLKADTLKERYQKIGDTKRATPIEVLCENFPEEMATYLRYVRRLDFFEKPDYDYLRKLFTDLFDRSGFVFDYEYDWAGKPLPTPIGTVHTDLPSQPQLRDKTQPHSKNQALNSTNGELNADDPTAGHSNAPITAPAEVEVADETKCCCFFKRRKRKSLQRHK
Platelet-derived growth factor receptor alpha (Homo sapiens), P16234 [D842V], sequence (P16234 whole entry D842V): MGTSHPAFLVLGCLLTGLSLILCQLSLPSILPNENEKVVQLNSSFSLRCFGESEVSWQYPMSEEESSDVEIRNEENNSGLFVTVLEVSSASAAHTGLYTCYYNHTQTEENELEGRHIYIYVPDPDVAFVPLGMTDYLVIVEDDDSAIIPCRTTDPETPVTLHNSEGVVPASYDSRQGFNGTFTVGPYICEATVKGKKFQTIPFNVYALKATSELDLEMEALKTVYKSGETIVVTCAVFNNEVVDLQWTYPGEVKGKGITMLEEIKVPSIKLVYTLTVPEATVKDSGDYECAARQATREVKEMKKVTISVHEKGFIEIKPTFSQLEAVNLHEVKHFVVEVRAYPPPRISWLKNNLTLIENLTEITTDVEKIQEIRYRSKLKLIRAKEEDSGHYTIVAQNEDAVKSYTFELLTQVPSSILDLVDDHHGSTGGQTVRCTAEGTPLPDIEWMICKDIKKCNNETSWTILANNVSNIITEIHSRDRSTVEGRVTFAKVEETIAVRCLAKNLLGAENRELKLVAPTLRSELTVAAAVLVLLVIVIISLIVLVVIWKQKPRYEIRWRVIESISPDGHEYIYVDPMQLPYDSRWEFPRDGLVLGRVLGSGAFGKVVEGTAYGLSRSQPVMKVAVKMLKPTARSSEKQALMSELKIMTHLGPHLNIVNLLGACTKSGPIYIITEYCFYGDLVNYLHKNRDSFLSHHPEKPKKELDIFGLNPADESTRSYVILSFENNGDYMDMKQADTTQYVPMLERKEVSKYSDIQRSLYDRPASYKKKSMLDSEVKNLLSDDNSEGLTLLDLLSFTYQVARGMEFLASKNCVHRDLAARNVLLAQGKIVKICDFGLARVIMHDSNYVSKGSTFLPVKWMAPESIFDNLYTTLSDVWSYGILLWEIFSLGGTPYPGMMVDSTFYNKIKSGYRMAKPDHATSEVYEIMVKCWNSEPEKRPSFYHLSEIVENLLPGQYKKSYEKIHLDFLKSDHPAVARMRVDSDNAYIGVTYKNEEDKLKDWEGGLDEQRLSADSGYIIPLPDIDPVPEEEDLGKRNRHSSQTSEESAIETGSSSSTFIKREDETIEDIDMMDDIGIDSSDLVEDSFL
Tyrosine-protein kinase ABL2 (Mus musculus), sequence (Q4JIM5 whole entry, canonical isoform): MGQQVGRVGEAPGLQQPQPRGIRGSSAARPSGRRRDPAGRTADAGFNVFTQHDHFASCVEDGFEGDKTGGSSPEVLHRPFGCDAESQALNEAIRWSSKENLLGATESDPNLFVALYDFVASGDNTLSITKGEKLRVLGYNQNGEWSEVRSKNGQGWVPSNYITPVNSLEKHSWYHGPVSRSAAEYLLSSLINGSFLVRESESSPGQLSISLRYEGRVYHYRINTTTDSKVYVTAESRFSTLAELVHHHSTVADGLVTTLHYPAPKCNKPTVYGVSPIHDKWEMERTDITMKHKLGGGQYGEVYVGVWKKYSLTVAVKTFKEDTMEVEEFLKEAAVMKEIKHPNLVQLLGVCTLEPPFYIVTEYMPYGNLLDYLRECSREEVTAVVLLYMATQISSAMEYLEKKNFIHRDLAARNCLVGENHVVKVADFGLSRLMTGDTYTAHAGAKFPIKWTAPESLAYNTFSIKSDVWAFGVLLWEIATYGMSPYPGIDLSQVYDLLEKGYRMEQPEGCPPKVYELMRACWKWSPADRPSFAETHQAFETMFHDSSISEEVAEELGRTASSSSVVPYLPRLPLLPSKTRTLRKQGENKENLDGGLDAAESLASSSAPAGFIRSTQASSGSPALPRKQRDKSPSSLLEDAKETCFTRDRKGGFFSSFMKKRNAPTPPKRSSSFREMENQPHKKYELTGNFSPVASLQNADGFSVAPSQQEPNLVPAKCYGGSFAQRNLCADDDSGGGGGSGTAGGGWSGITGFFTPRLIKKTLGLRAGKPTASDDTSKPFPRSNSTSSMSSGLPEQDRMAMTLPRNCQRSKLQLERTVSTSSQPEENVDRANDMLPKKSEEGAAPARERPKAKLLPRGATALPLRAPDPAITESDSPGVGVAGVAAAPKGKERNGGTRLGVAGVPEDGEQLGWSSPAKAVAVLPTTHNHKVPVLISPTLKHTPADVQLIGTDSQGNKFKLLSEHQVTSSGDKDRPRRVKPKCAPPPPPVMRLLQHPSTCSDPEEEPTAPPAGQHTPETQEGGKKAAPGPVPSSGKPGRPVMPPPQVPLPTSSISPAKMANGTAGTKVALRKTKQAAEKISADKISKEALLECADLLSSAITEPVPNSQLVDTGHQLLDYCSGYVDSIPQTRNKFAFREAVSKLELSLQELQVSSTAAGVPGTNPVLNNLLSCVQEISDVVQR
Dual specificity mitogen-activated protein kinase kinase 6 (Homo sapiens), sequence (P52564 whole entry): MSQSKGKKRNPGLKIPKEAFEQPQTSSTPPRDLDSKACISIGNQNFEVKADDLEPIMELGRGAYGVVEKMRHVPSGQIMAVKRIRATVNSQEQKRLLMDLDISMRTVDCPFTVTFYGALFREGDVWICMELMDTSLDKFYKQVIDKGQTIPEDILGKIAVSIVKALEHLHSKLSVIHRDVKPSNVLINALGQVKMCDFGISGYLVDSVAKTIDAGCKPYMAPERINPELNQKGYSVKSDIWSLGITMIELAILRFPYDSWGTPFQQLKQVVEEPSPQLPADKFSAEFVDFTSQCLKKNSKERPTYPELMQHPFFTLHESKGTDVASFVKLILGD
Fibroblast growth factor receptor 4 (Homo sapiens), sequence (P22455 22-802 limits assumed): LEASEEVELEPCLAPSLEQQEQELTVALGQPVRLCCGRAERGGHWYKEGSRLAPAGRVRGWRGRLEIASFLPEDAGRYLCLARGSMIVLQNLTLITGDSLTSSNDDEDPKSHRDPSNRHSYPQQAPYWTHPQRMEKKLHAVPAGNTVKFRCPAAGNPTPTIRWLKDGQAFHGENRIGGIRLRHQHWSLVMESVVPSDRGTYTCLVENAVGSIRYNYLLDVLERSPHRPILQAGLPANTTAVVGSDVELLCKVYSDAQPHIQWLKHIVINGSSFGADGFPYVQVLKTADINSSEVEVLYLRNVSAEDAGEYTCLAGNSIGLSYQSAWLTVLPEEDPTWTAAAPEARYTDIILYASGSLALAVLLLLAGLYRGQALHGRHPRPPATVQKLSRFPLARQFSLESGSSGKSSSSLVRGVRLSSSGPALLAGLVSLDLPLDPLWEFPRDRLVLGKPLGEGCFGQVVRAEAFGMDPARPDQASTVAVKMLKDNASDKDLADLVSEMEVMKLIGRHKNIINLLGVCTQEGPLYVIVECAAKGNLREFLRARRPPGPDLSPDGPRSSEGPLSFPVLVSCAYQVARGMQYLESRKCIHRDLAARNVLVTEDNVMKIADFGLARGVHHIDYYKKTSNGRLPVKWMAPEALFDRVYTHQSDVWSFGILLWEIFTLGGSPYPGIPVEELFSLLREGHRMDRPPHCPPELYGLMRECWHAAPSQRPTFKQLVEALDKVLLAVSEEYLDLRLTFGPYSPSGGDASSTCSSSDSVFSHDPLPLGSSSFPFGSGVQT
Ribosomal protein S6 kinase alpha-2 (Homo sapiens), sequence (Q15349 whole entry): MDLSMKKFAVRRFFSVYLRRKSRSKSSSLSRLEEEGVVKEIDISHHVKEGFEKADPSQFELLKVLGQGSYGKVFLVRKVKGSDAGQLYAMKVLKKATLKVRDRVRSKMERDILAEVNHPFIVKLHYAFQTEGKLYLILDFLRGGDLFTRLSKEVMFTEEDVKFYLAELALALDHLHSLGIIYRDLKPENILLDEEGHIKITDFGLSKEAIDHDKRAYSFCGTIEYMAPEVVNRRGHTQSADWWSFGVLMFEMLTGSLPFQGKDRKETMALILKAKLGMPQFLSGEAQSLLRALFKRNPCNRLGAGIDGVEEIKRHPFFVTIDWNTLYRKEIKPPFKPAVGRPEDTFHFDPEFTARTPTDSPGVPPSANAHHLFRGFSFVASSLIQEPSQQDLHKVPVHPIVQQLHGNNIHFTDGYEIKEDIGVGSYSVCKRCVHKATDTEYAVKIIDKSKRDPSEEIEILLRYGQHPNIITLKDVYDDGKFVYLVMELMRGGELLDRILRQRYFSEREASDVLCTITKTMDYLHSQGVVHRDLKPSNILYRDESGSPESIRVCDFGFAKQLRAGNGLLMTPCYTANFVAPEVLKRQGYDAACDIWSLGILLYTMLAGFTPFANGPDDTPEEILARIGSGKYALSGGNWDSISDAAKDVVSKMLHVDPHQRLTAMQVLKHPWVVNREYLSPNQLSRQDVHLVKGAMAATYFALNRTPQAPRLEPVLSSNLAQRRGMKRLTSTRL

Work on `CN1CCN(c2ccc(OC(F)(F)F)c(Nc3ncc4c(n3)-c3c(c(C(N)=O)nn3CCO)CC4)c2)CC1` [ONVANSERTIB] yielded an IC50 [1] of over 10000 nM, an Activity [2] of 64% and an Activity [3] of 93%. For the same compound, the Activity [4] was 131%, the Activity [5] was 122% and the Activity [6] was 85%. For the same compound, the Activity [7] was 69%, the Activity [8] was 84% and the IC50 (MFM-223) was 10 nM. For the same compound, the IC50 (HCC1954) was 15 nM, the IC50 (HCC1395) was 49 nM and the IC50 (COLO 320) was 192 nM. For the same compound, the IC50 (SW1417) was 606 nM, the IC50 (NCI-H460) was 109 nM and the IC50 (NCI-H520) was 73 nM. For the same compound, the IC50 (NCI-H889) was 135 nM, the IC50 (NCI-H146) was 339 nM and the IC50 (LNCaP) was 82 nM. It also gave an IC50 (A-431) of 59 nM, an IC50 (KU812 cell line) of 20 nM and a half-life [9] of 3.1 h. The Cmax [10] was 4.2 µM, the F [11] was 100% and the Activity (A2780 [12]) was “Dose-Dependent Effect”. For the same compound, the Activity (A2780 [13]) was “Dose-Dependent Effect”, the Activity (A2780 [14]) was “Dose-Dependent Effect” and the TGI (HT-29) was “Active”. For the same compound, the TGI (COLO 205) was “Active”.
